From PubChem
Shown are actives, neighbours in structure and some others; about 1.5% of the full set was active somewhere.
GalR3 antag: human GalR3 antagonism | inhibition, % at 3 µM | actives 0.44% (n = 360,000) | O60755 | AID 651719 | HEK293 GalR3-CNG cAMP membrane potential fluorescence; galR3 body fused to GalR1 C-terminus;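 active = inhibition above the screen-wide average plus 3 SD, cut at about 13% in these data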;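 note: forskolin and galanin both at EC90 stimulate the cells; cAMP rise reported by CNG channel membrane potential dye signal; 0% = forskolin plus galanin with DMSO and 100% = forskolin alone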
Target sequence (O60755 1-299 limits assumed): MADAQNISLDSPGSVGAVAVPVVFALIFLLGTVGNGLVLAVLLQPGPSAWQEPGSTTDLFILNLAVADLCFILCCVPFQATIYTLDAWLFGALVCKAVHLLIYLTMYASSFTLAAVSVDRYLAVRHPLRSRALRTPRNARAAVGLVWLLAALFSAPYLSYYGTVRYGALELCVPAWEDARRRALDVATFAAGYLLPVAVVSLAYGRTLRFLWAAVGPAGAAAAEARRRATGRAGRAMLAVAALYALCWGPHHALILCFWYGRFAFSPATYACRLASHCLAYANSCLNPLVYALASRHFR
NR2E3 ag-1: agonists of human NR2E3 nuclear receptor | actives 0.35% (n = 360,000) | CHO-S Gal4-NCOR/VP16-NR2E3 two-hybrid, luciferase | AID 602229 | inhibition of corepressor binding, % at 3.98 µM | Q9Y5X4;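 active = inhibition above the mean of all tested compounds plus 3 SD, cut at about 70% in these data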;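 note: 0% = DMSO with NR2E3 transfected cells and 100% = cells lacking NR2E3 construct; higher means lower luciferase signal from less NR2E3 corepressor binding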
JMJD2C inh: inhibitors of human GASC-1 (JMJD2C) demethylase | Q9H3R0 | GST-JMJD2C(1-420) H3K9me3 demethylation, DELFIA europium | inhibition, % at 2.35 µM | actives 0.069% (n = 330,000) | AID 2099;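 active = more than half of a compound's replicate wells show inhibition beyond 50%, single wells judged on their own value; inconclusive = some, but no more than half, of replicates pass 50% inhibition; inactive = no replicate passes 50% inhibition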;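 note: signal counts dimethyl H3K9 product captured on neutravidin plate; 0% = median of DMSO wells and 100% = 0.3 times that DMSO median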
Target sequence (Q9H3R0 1-420 limits assumed): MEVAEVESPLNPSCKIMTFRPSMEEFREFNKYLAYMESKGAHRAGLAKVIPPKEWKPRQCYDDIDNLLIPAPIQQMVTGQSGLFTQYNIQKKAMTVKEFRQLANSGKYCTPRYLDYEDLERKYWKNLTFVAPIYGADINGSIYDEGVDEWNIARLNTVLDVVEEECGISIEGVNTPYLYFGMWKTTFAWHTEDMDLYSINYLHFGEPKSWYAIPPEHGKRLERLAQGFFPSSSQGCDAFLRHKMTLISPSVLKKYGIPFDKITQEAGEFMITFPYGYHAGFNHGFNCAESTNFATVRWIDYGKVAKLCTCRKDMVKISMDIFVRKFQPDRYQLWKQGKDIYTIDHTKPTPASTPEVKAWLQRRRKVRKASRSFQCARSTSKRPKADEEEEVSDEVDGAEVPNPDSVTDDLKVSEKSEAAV
NR2E3 ag-2: NR2E3 (human) agonism. Q9Y5X4. GST-NR2E3/biotin-RetCOR TR-FRET, 1536-well. inhibition of corepressor binding, % at 4.78 µM. actives 0.12% (n = 320,000). AID 2300;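 active = percent inhibition above the cutoff of mean plus 3 SD of all tested compounds, set per screening campaign, cut at about 20% in these data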;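 note: 0% = DMSO wells and 100% = biotin wells as full block of FRET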
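Material: NR2E3–RetCOR corepressor complex / Incubation: Compound–protein incubation for 5 h at 4 °C / Dosing: compound at 4.8 µM, single dose / Detection: time-resolved FRET / Benchmarks: high control biotin, low control 0.6% DMSO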
Jurkat NFkB inh: lowers PMA/ionomycin-induced NF-kB signal in Jurkat cells | PMA/ionomycin-induced NF-kB luciferase reporter, luminescence | inhibition, % at 4 µM | actives 0.53% (n = 330,000) | AID 435003; in the data active = inhibition above about 50%
697 NFkB inh: lowers PMA/ionomycin-induced NF-kB signal in 697 B cells; 697 B-cell NF-kB luciferase reporter, 16 h; inhibition, % at 4 µM; actives 0.33% (n = 330,000); in the data active = inhibition above about 35%
Starred values were filed as active, the others as inactive; ? = inconclusive; nt = no result given.

SMILES	GalR3 antag	NR2E3 ag-1	JMJD2C inh	NR2E3 ag-2	Jurkat NFkB inh	697 NFkB inh
Cc1cccn2c(=O)c(C(=O)NC3CC(C)CC(C)(C)C3)c(O)nc12 (stereo not drawn)	-0.9	-4.3	52.5*	2.3	-2.8	-14.2
COc1ccc(CNC(=O)c2cc3c(C)nc4ccccc4c3o2)c(OC)c1	nt	98.9*	-8.6	0.3	42.8	13.9
CCCCOc1ccc(C(=O)Nc2ccc(N3CCN(C(C)=O)CC3)cc2)cc1	0.3	2.0	61.2*	1.2	2.2	0.6
COc1cc(/C=N/NC(=O)c2cccc([N+](=O)[O-])c2)cc(OC)c1O	2.4	-0.9	0.4	0.0	-10.3	14.7
CCOc1ccc(-n2c(-c3ccc(Br)cc3)c[n+]3c2CCCCC3)cc1	18.5*	-4.3	2.3	3.1	29.9	-1.2
CSc1ccc(/C=C/C(=O)N2CCN(c3ccccn3)CC2)cc1	-4.5	-11.4	1.7	-0.8	-4.6	10.8
CCN(CCC#N)c1ccc(N2C(=O)CCCC2=O)cc1[N+](=O)[O-]	-9.7	7.4	-0.3	-2.2	-9.4	-8.7
N=c1nc2n(cc1F)C1OC(CO)C(O)C1O2 (stereo not drawn)	-5.0	8.5	nt	nt	nt	nt
COc1cc(/C=N/NC(=O)c2cncc(Br)c2)cc([N+](=O)[O-])c1O	25.0*	10.6	-7.6	-2.0	4.6	7.9
CO[C@@H]1[C@H](O)CC[C@]2(O)CN(c3ccccc3)[C@](C)([C@H](O)CC=C(C)C)[C@@H]12	-1.4	nt	nt	nt	nt	nt
Cc1cccc(C(=O)N/N=C/C(C)Cc2ccc3c(c2)OCO3)c1 (stereo not drawn)	0.1	7.7	67.4*	-1.8	0.1	12.7
Cc1ccc([C@H]2C(C(=O)O)=C[C@@H](CC3CCCC3)N2S(=O)(=O)c2ccc(C)cc2)cc1	-3.7	-4.2	nt	nt	1.5	14.6
COc1ccc2nc(NC(=O)c3ccc(F)cc3)sc2c1	-11.5	-155.2	4.9	-0.1	-108.8	-163.6
Cc1cccc(N2C(=O)C3C4C=CC(C4)C3C2=O)c1 (stereo not drawn)	-2.5	-16.1	53.6*	-6.9	-10.9	5.2
COc1cc(OC)cc(C(=O)Nc2ccc(-n3cnnn3)c(C)c2)c1	-0.9	-41.8	88.8*	-1.4	-24.7	-0.1
Cc1cccc(NC(=O)C2CCCN(S(=O)(=O)c3c(C)nn(C)c3C)C2)n1 (stereo not drawn)	-0.7	2.8	63.0*	-0.3	8.9	4.1
Nc1c(C(=O)O)cnc2c(-c3ccc(Cl)cc3)cnn12	4.9	-84.5	12.4	2.5	-61.3	-144.1
CCOc1ccc(OCC)c(NC(=O)CN2CCN(c3cccc(C)c3)CC2)c1	-5.2	-23.8	184.2	-4.3	20.0	7.5
C[C@H](c1ccccc1)N1C[C@@H](COCc2ccccc2)Oc2cccc(Oc3ccc(C(C)(C)C)cc3)c2S1(=O)=O	-2.2	nt	nt	nt	nt	nt
Cc1cc(C)cc(C(O)c2ncc(-c3ccccc3C)[nH]2)c1 (stereo not drawn)	-4.0	-28.4	nt	nt	nt	nt
CSc1ccc(C=NNc2ccc(S(=O)(=O)Nc3ccccc3C(=O)O)cc2[N+](=O)[O-])cc1	-0.3	-18.0	103.3*	nt	2.6	6.9
Cc1nc2ccccc2c2oc(C(=O)NCC3COc4ccccc4O3)cc12 (stereo not drawn)	1.5	78.8*	4.8	1.2	16.2	-23.2
COc1cc(Cl)c(C)cc1NC(=O)COC(=O)c1cnc(C)cn1	-5.3	-11.0	-1.9	1.7	-21.5	-2.0
COc1ccc(NC(=O)N(C)C[C@H]2Oc3c(NS(=O)(=O)c4cn(C)cn4)cccc3C(=O)N([C@H](C)CO)C[C@@H]2C)cc1	-3.2	-22.8	57.9*	nt	11.1	12.7
CCOC(=O)CN1C(=O)N(CC(=O)OCC)C(c2ccccc2)(c2ccccc2)C1=O	-11.1	-3.6	-5.8	-0.7	-2.4	-8.2
SMILES	GalR3 antag	NR2E3 ag-1	JMJD2C inh	NR2E3 ag-2	Jurkat NFkB inh	697 NFkB inh
COc1cccc(/C=N\NS(=O)(=O)c2ccccc2)c1OC	-0.6	-11.8	0.1	1.1	-21.6	2.5
Cn1c2c(c(=O)n(C)c1=O)CN(CCCN1CCOCC1)CN2	-1.7	-11.1	53.4*	-1.8	-0.7	8.9
CC(C)NC(=O)N(C)C[C@H]1Oc2ccc(NS(=O)(=O)c3ccccc3)cc2C(=O)N([C@H](C)CO)C[C@H]1C	0.5	10.5	54.0*	nt	-4.6	16.1
Cc1cccc(NC(=O)C2CCN(S(=O)(=O)c3cccc4nsnc34)CC2)n1	-2.4	7.9	51.7*	-1.5	-8.8	2.6
O=C(Nc1cccc(S(=O)(=O)N2CCCC2)c1)[C@@H]1O[C@H](CO)[C@@H](O)[C@H]1O	-2.2	-33.5	nt	nt	nt	nt
CCCCCCNC(=O)N[C@H](C(=O)NCCC[C@H]1CN2C(=NC[C@H]2C)N1CCC(c1ccccc1)c1ccccc1)C(C)O (stereo partly drawn)	nt	nt	nt	2.5	-7.3	-10.6
COc1cccc2[nH]c3c(N4CCCCC4)ncnc3c12	96.4*	-33.8	-11.8	-2.5	-9.9	-12.7
CCOC(=O)C1(C)NC(c2cccs2)C2C(=O)N(c3ccc(OC)cc3)C(=O)C21 (stereo not drawn)	-3.7	-8.6	54.8*	3.0	7.7	8.6
CCOC(=O)C1=CCN(S(=O)(=O)c2ccccc2C)C1c1ccc(Cl)c(Cl)c1 (stereo not drawn)	-7.9	7.7	nt	nt	nt	nt
O=C(CSc1nnc(CNC(=O)c2cccs2)o1)c1ccccc1	-3.8	-21.0	96.6*	0.8	1.8	-29.3
CCOc1ccc(-n2c(-c3ccccc3)c[n+]3c2CCC3)cc1	-3.6	10.2	14.8	-1.9	41.7	1.7
CCOC(=O)c1ccc(NC(=O)Nc2ccc(F)cc2)cc1	-9.0	-33.1	-16.3	1.3	-43.6	-29.4
COC(=O)[C@]12C[C@H](CC(=O)NCc3ccc(C)o3)C(=O)N(CCC3=CCCCC3)C1=C[C@H](COCc1ccccc1)O[C@@H]2C	-9.1	nt	nt	nt	nt	nt
CC(C)(C)NNC(=S)Nc1cccc(C(F)(F)F)c1	-3.2	8.6	54.2*	1.8	-19.3	-6.7
COC(=O)C1=C(C)Nc2c(c(=O)n(C)c(=O)n2C)C1c1ccc(Cl)cc1 (stereo not drawn)	2.9	-11.9	-29.7	0.5	0.6	-16.3
Cc1cccc(NC(=O)CC2Nc3cccc4cccc(c34)NC2=O)c1 (stereo not drawn)	-8.7	-45.8	51.4*	0.7	30.3	10.4
CC(=O)c1cccc(NC(=S)NC(=O)c2ccc(C)cc2)c1	-1.9	-35.5	0.9	-1.4	-106.1	-34.2
O=C1CC(c2ccc3c(c2)OCO3)c2cc3c(cc2N1)OCO3 (stereo not drawn)	-5.0	-53.1	-2.0	0.8	16.0	3.3
O=C(CSc1nnc(CNC(=O)c2ccccc2F)o1)NCCc1ccccc1	-4.1	-1.9	107.7*	1.0	1.8	-47.4
N#Cc1cc(-c2ccccc2)nnc1Sc1ccccc1	-3.4	-0.6	101.6*	-1.3	-54.1	-25.7
CCCc1cc(=O)oc2c3c(cc(OCC(=O)NCc4ccccn4)c12)OC(C)(C)CC3	16.4*	-21.3	7.5	-0.1	2.9	10.9
